Results published in the array DNA melting data of Ke et al. (doi:10.1101/2024.01.08.574731).

Key:
[1] = melting temperature; fluorescence melt of hairpins on a sequencing array, two-state fit, raised by 9.35 °C to match UV melts; conditions: sodium 0.088 M
In short: (§1)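 Cy3 signals were normalised both to pre-quench Cy3 and to control constructs. They came from library hairpins carrying annealed Cy3 and quencher oligos on a sequenced MiSeq flow cell, imaged in 50 mM Na-HEPES pH 8.0, 25 mM NaCl, in 2.5 °C steps up to 60 °C. Bootstrapped two-state fits gave melting temperature and folding enthalpy, and four replicates were combined by inverse variance. Fitted temperatures were then raised by 9.35 °C to match UV melts.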

[2] = folding enthalpy; higher = less favourable; fluorescence melt of hairpins on a sequencing array, two-state fit; conditions: sodium 0.088 M
In short: as §1

| Sequence | Tm [1] [°C] | folding enthalpy [2] [kcal/mol] |
| --- | --- | --- |
| CGTGCGGAAACGCTAACG ((((((....)))..))) | 43.5 | -20 |
| GATCTCATCGGAGATC ((((((....)))))) | 52.8 | -36.1 |
| GTGTCGCCGAAAGGCCAC (((..(((....)))))) | 44.4 | -15 |
| GTTTACGGAAACGTGAAC (((.(((....))).))) | 46 | -27.7 |
| GGGCCTGGAAACGGGTCC ((.((.(....).)).)) | 50.9 | -26.3 |
| GGCCACGAAAGTGAGGCC ((((((....)))..))) | 58.3 | -26.9 |
| GGGCTCGGAAACGGGCCC ((((.((....)).)))) | 66.9 | -43.6 |
| GCTGGCGAAAGCCCTAGC ((((((....)))..))) | 40.9 | -12 |
| GATCACTGGGGTGATC ((((((....)))))) | 58.3 | -47.5 |
| GATCTCCCATGAGATC ((((((....)))))) | 51.6 | -34.4 |
| GTAGCGGGAAACCGTTAC (((.(((....))).))) | 47.8 | -30.2 |
| CGCGGACGTTTCCGCG ((((((....)))))) | 69.2 | -31.9 |
| GTTCTGGGAAACCAGAGC (.(((((....))))).) | 46.3 | -24.2 |
| GACTGTGGAAACATAGTC ((((.((....)).)))) | 45.2 | -28.5 |
| GGGACCGAAAGGTAGCCC ((((((....)))..))) | 43.2 | -16 |
| GCACGCGAAAGCGTTGC ((((((....))).))) | 64.7 | -17.8 |
| GCCTCTGGAAACAAAGGC ((((.((....)).)))) | 36.1 | -26.1 |
| GCGACGCGAAAGCTTTGC ((.(.((....)).).)) | 44.7 | -18.6 |
| GGTTGCGGAAACGCAGTC (..((((....))))..) | 36.1 | -12.8 |
| GCTTGTCGAAAGACTAGC (((.(((....))).))) | 53.9 | -34 |
| GGCAGAGCGAAAGCTGCC (((..(((....)))))) | 61.9 | -28.6 |
| GCGCATCCGAAAGGACGC (((..(((....)))))) | 50.2 | -20.5 |
| ACTAGGAAACTAGT (((((....))))) | 37.9 | -13.9 |

| Sequence | Tm [1] [°C] | folding enthalpy [2] [kcal/mol] |
| --- | --- | --- |
| GGCAGTCGAAAGACGCC (((.(((....)))))) | 65 | -26.6 |
| GCCGCCGGAAACAGCGGC (((((.(....).))))) | 66.4 | -37.4 |
| GATGAGCGAAAGCTAATC (((.(((....))).))) | 46.6 | -24.9 |
| GCCGGCGCGAAAGCGGGC (((..(((....)))))) | 63 | -14.4 |
| GCGCTCGAAAGAGACCGC ((((((....)))..))) | 44.9 | -21.8 |
| GCGGACGAAAGTCTTCGC ((((((....)))..))) | 45.9 | -23.4 |
| GTGAGGCGAAAGCCCAC (((.(((....)))))) | 61.8 | -18.4 |
| GCTCGGCGAAAGCCGCGC ((.((((....)))).)) | 65.1 | -18.5 |
| GGGTTGGAAACAACCC ((((((....)))))) | 64.7 | -38.2 |
| GAATTCCGAAAGGATTC (((.(((....)))))) | 38.4 | -20.2 |
| GATCCCAGGTGGGATC ((((((....)))))) | 60.1 | -37 |
| GCAACCGAAAGGTGGTGC ((((((....)))..))) | 48.6 | -20.8 |
| GTCAATCGAAAGATGAC (((.(((....)))))) | 45.9 | -25.7 |
| GATGTTGGAAACAGTATC (((..((....))..))) | 27 | -10.2 |
| GCGAAGGGAAACCTCCGC (((.(((....))).))) | 46.6 | -26.1 |
| GCGTAAGGACGC ((((....)))) | 49.3 | -19.7 |
| GCTCCTGGAAACAGAAGC (((.(((....))).))) | 39.9 | -28.5 |
| ATGTGGAAACACAT (((((....))))) | 46.1 | -20.3 |
| GCGCTCCGAAAGGACCGC (((.(((....))).))) | 53 | -44.6 |
| GACAGCGAAAGCTAGGTC ((((((....)))..))) | 39.4 | -18.4 |
| GTTGCAGCGAAAGCTAAC (((..(((....)))))) | 29.2 | -11.6 |
| GATTGCGCGAAAGCGATC (((..(((....)))))) | 32 | -9.1 |
| GGGCTGTCGAAAGACCCC (((..(((....)))))) | 44.1 | -18.4 |

| Sequence | Tm [1] [°C] | folding enthalpy [2] [kcal/mol] |
| --- | --- | --- |
| GCCGGGCGAAAGCAAGGC (((..((....))..))) | 68.5 | -34 |
| GGATTCGAAAGAACTTCC ((((((....)))..))) | 28.4 | -8.73 |
| GATCTACGATTAGATC ((((((....)))))) | 34.9 | -27.4 |
| GATCTACAGATAGATC ((((((....)))))) | 37.3 | -26.6 |
| GTTTTCGGAAACGGAAAC ((((.((....)).)))) | 47.1 | -27.1 |
| GGTAACGGAAACGTTACC (((((((....))))))) | 63.2 | -45.6 |
| GGAGAGGGAAACCTCTCC (((((((....))))))) | 63.3 | -46.6 |
| GATCCGTCAGCGGATC ((((((....)))))) | 57.4 | -42.6 |
| GCACATCGAAAGATTTGC (((.(((....))).))) | 45.2 | -36.1 |
| GATCTGAAGCCAGATC ((((((....)))))) | 45.5 | -33.2 |
| GATCACCCGAAAGGGATC (((..(((....)))))) | 35.5 | -14 |
| GAACGCGCGAAAGCGTTC (((..(((....)))))) | 57.8 | -24.7 |
| GAACACGAAAGTGCTTTC ((((((....)))..))) | 27.8 | -13 |
| GCAGGCGGAAACGCCCAC (..((((....))))..) | 27.1 | -6.7 |
| GGGAATGGAAACATTTCC ((.((((....)))).)) | 45.1 | -32 |
| GTTTATGGAAACGTAAAC (((((.(....).))))) | 37.5 | -30 |
| GCTTCCGAAAGGAAAAGC ((((((....)))..))) | 49.7 | -17.6 |
| GGATACGAAAGTACTTCC ((((((....)))..))) | 34.8 | -17.1 |
| GCACTAGGAAACTAGTAC (.(((((....))))).) | 31 | -20.8 |
| GCGAGCATTCGC ((((....)))) | 57.1 | -27.1 |
| GATAGCGGAAACGCTGTC ((.((((....)))).)) | 52.2 | -25 |
| GCCACGGGAAACTGTGGC (((((.(....).))))) | 63.2 | -43.2 |
| GATCCCTATAGGGATC ((((((....)))))) | 65.6 | -45.4 |

| Sequence | Tm [1] [°C] | folding enthalpy [2] [kcal/mol] |
| --- | --- | --- |
| CACAGGAAACTGTG (((((....))))) | 50.2 | -21 |
| GCGACCGGAAACGGTCAC (.(((((....))))).) | 51.4 | -12.3 |
| GTGCCGCGAAAGCGACAC (((.(((....))).))) | 65.7 | -34.4 |
| GAGAAAGAAATTTCTC ((((((....)))))) | 36.4 | -18.8 |
| GCACAGCGAAAGCGATGC (((..((....))..))) | 51.6 | -15.8 |
| GTATCACGAAAGTGGTAC (((.(((....))).))) | 52.8 | -27.9 |
| GCGGTGCGAAAGCCCGGC ((.(.((....)).).)) | 61.7 | -12.4 |
| GTCACAGGAAACTGCGAC (((.(((....))).))) | 46.1 | -28.8 |
| GATCTAGAGGTAGATC ((((((....)))))) | 35.1 | -24.4 |
| GGATAGCGAAAGCTTTCC (((.(((....))).))) | 49.3 | -29.7 |
| GCGTATCGAAAGATCGC (((.(((....)))))) | 55.6 | -34.2 |
| GCGCCGCGAAAGCGCTGC ((..(((....)))..)) | 61.1 | -15.6 |
| GCGTAGCACGC ((((...)))) | 68.2 | -11 |
| GTCAAACGAAAGTTCGAC (((.(((....))).))) | 43.1 | -30.7 |
| GCTGCCGAAAGGCGGAGC ((((((....)))..))) | 51.3 | -12.6 |
| GAGGCCGAAAGGCGCCTC ((((((....)))..))) | 42 | -12.4 |
| GCATAGCCGAAAGGCTGC (((..(((....)))))) | 49.3 | -12.6 |
| GATGCCCGAAAGGGATC (((.(((....)))))) | 45 | -17.4 |
| GATCTATCGTTAGATC ((((((....)))))) | 37.8 | -19.4 |
| GAGTTCGGAAACAAACTC (((((.(....).))))) | 34 | -27.5 |
| GCCACCCGAAAGGGGGC (((.(((....)))))) | 68.5 | -22.8 |
| GAAGGGCGAAAGCCGTTC (((.(((....))).))) | 56.6 | -22.7 |
| CCGATGAAAATCGG (((((....))))) | 55.6 | -21.4 |
